Measurements taken from ChEMBL document CHEMBL1134562, “Fluorosulfonyl- and bis-(beta-chloroethyl)amino-phenylamino functionalized pyrazolo[4,3-e]1,2,4-triazolo[1,5-c]pyrimidine derivatives: irreversible antagonists at the human A3 adenosine receptor and molecular modeling studies” (J Med Chem, 2001).

Experiments:
[1] = target: T1, Adenosine receptor A3 (Homo sapiens) (UniProt P0DMS8); experiment: Irreversible inhibition of […]-AB-MECA binding to human adenosine A3 receptor at 100 nM
T1 sequence (whole entry): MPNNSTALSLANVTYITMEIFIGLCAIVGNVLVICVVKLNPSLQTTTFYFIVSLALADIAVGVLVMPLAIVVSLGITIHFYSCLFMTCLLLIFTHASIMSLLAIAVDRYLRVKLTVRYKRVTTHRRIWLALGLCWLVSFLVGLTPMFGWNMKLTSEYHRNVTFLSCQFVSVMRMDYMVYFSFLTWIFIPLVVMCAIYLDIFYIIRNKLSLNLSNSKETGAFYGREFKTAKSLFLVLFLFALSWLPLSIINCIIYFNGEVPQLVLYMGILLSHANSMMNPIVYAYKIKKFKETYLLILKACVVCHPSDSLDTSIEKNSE
How it was run: (§1)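 Membranes from CHO cells stably expressing human A3 receptor, preincubated 1 h at room temperature with compound (DMSO ≤1%), then washed 9 times by centrifugation/resuspension in 50 mM Tris, 10 mM Mg2+, 1 mM EDTA pH 7.4 with 0.02% CHAPS; adenosine deaminase 3 units/mL throughout.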

[2] = target: T1, Adenosine receptor A3 (Homo sapiens); experiment: Irreversible inhibition of […]-AB-MECA binding to human adenosine A3 receptor at 10 nM; how it was run: as §1
[3] = target: T1, Adenosine receptor A3 (Homo sapiens); experiment: Irreversible inhibition of […]-AB-MECA binding to human adenosine A3 receptor at 1 nM; how it was run: as §1

SMILES | inhibition [1] | inhibition [2] | inhibition [3]
CCCn1cc2c(nc(NC(=O)Nc3ccc(S(=O)(=O)F)cc3)n3nc(-c4ccco4)nc23)n1 | 79% | 70% | 47%
CCn1cc2c(nc(NC(=O)Nc3ccc(N(CCCl)CCCl)cc3)n3nc(-c4ccco4)nc23)n1 | 18% | 0% | 0%
CCn1cc2c(nc(NC(=O)Nc3ccc(S(=O)(=O)F)cc3)n3nc(-c4ccco4)nc23)n1 | 65% | 30% | 4.1%
CCCn1cc2c(nc(NC(=O)Nc3ccc(N(CCCl)CCCl)cc3)n3nc(-c4ccco4)nc23)n1 | 16% | 11% | 7.8%
CCCCn1cc2c(nc(NC(=O)Nc3ccc(S(=O)(=O)F)cc3)n3nc(-c4ccco4)nc23)n1 | 73% | 40% | 31%
CCCCn1cc2c(nc(NC(=O)Nc3ccc(N(CCCl)CCCl)cc3)n3nc(-c4ccco4)nc23)n1 | 9% | 7% | 0%
Cn1cc2c(nc(NC(=O)Nc3ccc(N(CCCl)CCCl)cc3)n3nc(-c4ccco4)nc23)n1 | 22% | 11% | 0%
